Measured values published in PMC6980694 (European journal of medicinal chemistry, 2019).

What was measured:
[1] = test system: Zika virus (PRVABC59 strain); type: cell-based; details: for anti-Zika activity (in words): PRVABC59 strain, MOI 1, SNB-19 cells 24 h, titer in Vero cells 48 h
Summary of the method: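 SNB-19 cells, pretreated 1 h with graded compound concentrations (0.1% DMSO final), then infected with C6/36-derived ZIKV at MOI 1. Supernatants were harvested 24 h post-infection and focus-titered on confluent Vero cells: 2 h inoculation, methylcellulose overlay for 48 h, 4G2 antibody with HRP/DAB staining, foci counted.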

[2] = Cytotoxicity to Vero cells; type: cell-based; details: monkey, Vero kidney cells

| SMILES | anti-Zika activity (in words) [1] | CC50 at 48 h [2] [µM] | also measured |
| --- | --- | --- | --- |
| C=C1CC[C@@H]2[C@](C)(CO)[C@H](O)CC[C@@]2(C)[C@@H]1C/C=C1/C(=O)OC[C@@H]1Oc1cccc2cccnc12 [Compound 3] | – | – | safety/selectivity index (SI) ([1]; cell line not specified, CC50 in SNB-19 and Vero vs EC50): > 16 |
| C=C1CC[C@@H]2[C@](C)(CO)[C@H](O)CC[C@@]2(C)[C@@H]1C/C=C1/C(=O)OC[C@@H]1Oc1ccnc2ccccc12 [Compound 6] | inactive | – | – |
| C=C1CC[C@@H]2[C@](C)(CO)[C@H](O)CC[C@@]2(C)[C@@H]1C/C=C1/C(=O)OC[C@H]1Oc1ccnc2ccccc12 [Compound 7] | – | 22.3 | – |
| C=C1CC[C@@H]2[C@]3(C)COC(C)(C)O[C@@H]3CC[C@@]2(C)[C@@H]1C/C=C1/C(=O)OC[C@@H]1Oc1c(Cl)cc(Cl)c2cccnc12 [Compound 15a, (14β)-(Quinolyl-5’,7’-dichloro-8’-oxy)-3,19-acetonylidene andrographolide] | do not show anti-Zika activity | – | – |
| C=C1CC[C@@H]2[C@]3(C)COC(C)(C)O[C@@H]3CC[C@@]2(C)[C@@H]1C/C=C1/C(=O)OC[C@H]1Oc1c(Cl)cc(Cl)c2cccnc12 [Compound 15b, (14α)-(Quinolyl-5’,7’-dichloro-8’-oxy)-3,19-acetonylidene andrographolide] | do not show anti-Zika activity | – | – |
| C=C1CC[C@@H]2[C@](C)(CO)[C@H](O)CC[C@@]2(C)[C@@H]1C/C=C1/C(=O)OC[C@H]1Oc1c(Cl)cc(Cl)c2cccnc12 [Compound 16b, (14α)-(Quinolyl-5’,7’-dichloro-8’-oxy)andrographolide] | – | 58.6 | – |
